Measurements: ChEMBL document CHEMBL1125429, “Intriguing structure-activity relations underlie the potent inhibition of HIV protease by norstatine-based peptides” (J Med Chem, 1992)

Key:
[1] = target: T1, Human immunodeficiency virus type 1 protease (Human immunodeficiency virus 1, UniProt Q72874); assay: Inhibitory activity of the Compound was tested against HIV protease enzyme.(value reported by Roche group)
[2] = target: T1, Human immunodeficiency virus type 1 protease; assay: Binding affinity against HIV protease enzyme.(by Dixon analysis)
Method in brief: (§1)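 HIV-1 protease from the BRU strain was expressed in a microbial host. Activity was followed as hydrolysis of the octapeptide substrate VSQN-β-naphthylalanine-PIV, using a modified version of Heimbach's method.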

[3] = target: T1, Human immunodeficiency virus type 1 protease; assay: Inhibitory activity of the Compound was tested against HIV protease enzyme.; method in brief: as §1
[4] = target: T1, Human immunodeficiency virus type 1 protease; assay: Inhibitory activity of the Compound was tested against HIV protease enzyme.(value reported by Rich etal)
[5] = target: T1, Human immunodeficiency virus type 1 protease; assay: (§2) Inhibitory activity of the Compound was tested against HIV protease enzyme
Method in brief: (§3)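 HIV-1 protease (BRU strain), microbially expressed; activity followed as hydrolysis of the octapeptide substrate VSQN-β-naphthylalanine-PIV, using a modified literature method.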

[6] = target: T1, Human immunodeficiency virus type 1 protease; assay: as §2; method in brief: as §3; remark: listed apart in the source
[7] = target: T1, Human immunodeficiency virus type 1 protease; assay: Binding affinity against HIV Protease enzyme.(by Dixon analysis); method in brief: as §1

For `CC(C)(C)NC(=O)[C@@H]1CCCCN1C[C@@H](O)[C@H](Cc1ccccc1)NC(=O)[C@H](CC(N)=O)NC(=O)OCc1ccccc1`, the IC50 [1] was 0.018 µM.
In the case of `CC(C)(C)NC(=O)[C@@H]1CCCN1C(=O)[C@@H](O)[C@H](Cc1ccccc1)NC(=O)[C@H](CC(N)=O)NC(=O)c1ccc2ccccc2n1`, the Ki [2] is reported as 0.0009 µM and the IC50 [3] is reported as 0.0011 µM.
`CC[C@H](C)[C@H](NC(=O)[C@@H]1CCCN1C(=O)[C@@H](O)[C@H](Cc1ccccc1)NC(=O)[C@@H](CC(N)=O)NC(=O)OCc1ccccc1)C(=O)N[C@H](C(=O)OC)C(C)C` showed an IC50 [3] of 0.0031 µM.
`CC(C)(C)NC(=O)[C@@H]1C[C@@H]2CCCC[C@@H]2CN1C(=O)[C@@H](O)[C@H](Cc1ccccc1)NC(=O)[C@H](CC(N)=O)NC(=O)c1ccc2ccccc2n1` was tested, and the IC50 [3] was 0.027 µM.
With `CC(C)(C)NC(=O)[C@@H]1CCCN1C(=O)C(=O)[C@H](Cc1ccccc1)NC(=O)[C@H](CC(N)=O)NC(=O)OCc1ccccc1` the IC50 [3] was 0.02 µM.
`CC(C)(C)NC(=O)[C@@H]1CCCN1C[C@@H](O)[C@H](Cc1ccccc1)NC(=O)[C@H](CC(N)=O)NC(=O)OCc1ccccc1` was tested, and the IC50 [1] was 0.21 µM.
For `CC(C)(C)NC(=O)[C@@H]1CCCN1C(=O)[C@@H](O)[C@H](Cc1ccccc1)NC(=O)[C@H](CC(N)=O)NC(=O)COc1ccc2ccccc2c1`, the IC50 [3] was 0.0013 µM.
Compound `CC[C@H](C)[C@H](NC(=O)[C@@H]1CCCN1C(=O)[C@H](O)[C@H](Cc1ccccc1)NC(=O)[C@H](CC(N)=O)NC(=O)OCc1ccccc1)C(=O)N[C@H](C(=O)OC)C(C)C` has an IC50 [3] of 0.025 µM.
`CC(C)[C@H](NC(=O)COc1cccc2ccccc12)C(=O)N[C@@H](Cc1ccccc1)[C@H](O)C(=O)N1CCC[C@H]1C(=O)NC(C)(C)C` gave an IC50 [3] of 0.0019 µM.
`CC(C)[C@H](NC(=O)OCc1ccccc1)C(=O)N[C@@H](Cc1ccccc1)[C@H](O)C(=O)N1CCC[C@H]1C(=O)NC(C)(C)C` showed an IC50 [3] of 0.0043 µM.
Compound `CC(C)(C)NC(=O)[C@@H]1CCCN1C(=O)[C@H](O)[C@H](Cc1ccccc1)NC(=O)[C@H](CC(N)=O)NC(=O)OCc1ccccc1` has an IC50 [3] of 3.1 µM.
In the case of `CC(C)(C)OC(=O)[C@@H]1CCCN1C[C@@H](O)[C@H](Cc1ccccc1)NC(=O)OCc1ccccc1`, the IC50 [1] is reported as 6.5 µM.
Work on `CC(C)(C)OC(=O)[C@@H]1CCCN1C[C@H](O)[C@H](Cc1ccccc1)NC(=O)[C@H](CC(N)=O)NC(=O)OCc1ccccc1` yielded an IC50 [4] of 0.45 µM, an IC50 [5] of 0.13 µM and an IC50 [6] of 0.18 µM.
For `CC(C)(C)NC(=O)[C@@H]1CCCN1C(=O)[C@@H](O)[C@H](Cc1ccccc1)NC(=O)OCc1ccccc1`, the IC50 [3] was 0.46 µM.
Work on `CC(C)(C)NC(=O)[C@@H]1CCCN1C(=O)C(=O)[C@H](Cc1ccccc1)NC(=O)OCc1ccccc1` yielded an IC50 [3] of 0.6 µM.
`CC(C)(C)NC(=O)[C@@H]1CCCN1C(=O)[C@@H](O)[C@H](Cc1ccccc1)NC(=O)[C@H](CC(N)=O)NC(=O)COc1cccc2ccccc12` showed a Ki [7] of 0.0004 µM and an IC50 [3] of 0.00058 µM.
`CC(C)(C)NC(=O)[C@@H]1CCCCN1C(=O)[C@@H](O)[C@H](Cc1ccccc1)NC(=O)[C@H](CC(N)=O)NC(=O)OCc1ccccc1` gave an IC50 [3] of 0.026 µM.
Compound `CC(C)(C)NC(=O)[C@@H]1C[C@@H]2CCCC[C@@H]2CN1C(=O)[C@@H](O)[C@H](Cc1ccccc1)NC(=O)[C@H](CC(N)=O)NC(=O)OCc1ccccc1` has an IC50 [3] of 0.084 µM.
Compound `CC(C)(C)NC(=O)[C@@H]1CCCN1C(=O)[C@@H](O)[C@H](Cc1ccccc1)NC(=O)[C@H](CC(N)=O)NC(=O)OCc1ccccc1` has a Ki [7] of 0.004 µM and an IC50 [3] of 0.0074 µM.
For `CC(C)(C)NC(=O)[C@@H]1CC2CCCCC2CN1C[C@@H](O)[C@H](Cc1ccccc1)NC(=O)[C@H](CC(N)=O)NC(=O)OCc1ccccc1` (stereo not given in full), the IC50 [1] was under 0.0027 µM.
